Hits are enriched below; roughly 3.4% of the tested compounds scored in any of these assays.
TAAR1 agonist: human TAAR1 agonists, primary screen, Fluo-8 calcium fluorescence, CHO RD-HGA16 cells; Trace amine-associated receptor 1 (Homo sapiens), Q96RJ0; vehicle wells 0%, saturating PEA agonist 100%; activation, % at 3 µM; hit rate 0.99% among 360,000; AID 624467, 2012;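 active = activation above the mean activation of all test compounds in the run plus 3 SD, cut at about 38% in these data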
Target sequence (Q96RJ0 whole entry, looked up): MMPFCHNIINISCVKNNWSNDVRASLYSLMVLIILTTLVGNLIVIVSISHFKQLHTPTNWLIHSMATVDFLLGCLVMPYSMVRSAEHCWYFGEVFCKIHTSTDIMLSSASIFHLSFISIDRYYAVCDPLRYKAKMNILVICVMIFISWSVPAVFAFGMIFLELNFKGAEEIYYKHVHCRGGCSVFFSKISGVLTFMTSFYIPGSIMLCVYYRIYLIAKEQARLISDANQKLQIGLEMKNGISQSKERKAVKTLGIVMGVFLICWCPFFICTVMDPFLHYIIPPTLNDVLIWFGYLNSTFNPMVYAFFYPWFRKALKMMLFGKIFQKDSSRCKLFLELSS
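Test system: RD-HGA16 (CHO) cells co-expressing Gα16 and hTAAR1 / Benchmarks: DMSO vehicle as 0%, PEA at EC100 as 100% / Repeats: no replicates (n 1) / Measure: % activation from peak over basal fluorescence ratio, DMSO-to-PEA scaled / Timing: 17-24 h plating, Fluo-8 75 min 37 °C, 30 min RT / Technique: kinetic Fluo-8 calcium fluorescence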
LANA-H2A inh: blockers of LANA interaction with H2A/H2B – biochemical, FP readout, HTS, primary screen | cell-free LANA-H2A/H2B peptide, fluorescence polarization | inhibition, % (test concentration not listed) | hit rate 0.6% among 320,000 | AID 2629, 2010; in the data active = inhibition mostly above about 10%, no sharp cut-off; inactive = mostly below about 6.7%
GPR7 antagonist: GPR7 receptor antagonists, primary screen, cell-based, fluorescence, single concentration | Neuropeptides B/W receptor type 1 (Homo sapiens), P48145 | GPR7-expressing cells, fluorescence antagonist assay | inhibition, % at 4.4 µM | hit rate 1.1% among 290,000; in the data active = inhibition above about 16%, passing the limit was not always enough;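 note: cells stimulated with the agonist NPW; 0% = agonist with vehicle and 100% = vehicle without agonist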
Target sequence (P48145 whole entry, looked up): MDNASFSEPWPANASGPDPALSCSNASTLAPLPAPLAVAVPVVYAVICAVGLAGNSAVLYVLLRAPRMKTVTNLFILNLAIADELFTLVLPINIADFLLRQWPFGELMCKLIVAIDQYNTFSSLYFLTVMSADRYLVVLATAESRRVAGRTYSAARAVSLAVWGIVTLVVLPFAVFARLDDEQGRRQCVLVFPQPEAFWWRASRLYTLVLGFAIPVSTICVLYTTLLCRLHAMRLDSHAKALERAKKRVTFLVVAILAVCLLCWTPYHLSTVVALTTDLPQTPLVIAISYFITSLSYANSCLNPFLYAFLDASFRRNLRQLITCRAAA
zfTRPN1 agonist: zebrafish TRPN1 channel agonists, primary screen, cell-based, HEK293, calcium fluorescence | activation, % at 3 µM | hit rate 0.18% among 220,000 | HEK293 zebrafish TRPN1-YFP, Fluo-8 calcium fluorescence; 100% = response to 87 µM carbachol;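 active = activation above its plate's cutoff, the mean activation of test wells on that plate plus 3 SD, cut at about 19% in these data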;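 note: 0% = DMSO alone and 100% = 87 µM carbachol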
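Material: zebrafish TRPN1-YFP in HEK293 cells; Doses: single test compound dose, 3 µM nominal, 0.3% DMSO; Timing: dye loading 1 h at 37 °C, then 30 min room temperature; Technique: intracellular calcium fluorescence with Fluo-8; Benchmarks: high carbachol 87 µM, low DMSO alone.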
TRPML3 ag: human TRPML3 channel agonists, primary screen, cell-based, HEK293 TRPML3-YFP, Fluo-8 calcium fluorescence, 3 µM | Mucolipin-3 (Homo sapiens), Q8TDD5 | 100% = the carbachol control signal | activation, % at 3 µM | hit rate 0.29% among 220,000;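 active = activation above its plate's cutoff, the mean activation of the plate's test wells plus 3 SD, cut at about 12% in these data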;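 note: 0% = DMSO only wells and 100% = carbachol wells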
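Test system: TRPML3-YFP stable HEK293 cells. Doses: single point at 3 µM. Incubation: dye loading 1 h 37 °C then 30 min ambient, 125 s read. Signal: Fluo-8 calcium dye fluorescence, ex 470-495, em 515-575 nm. Measure: percent activation from peak-to-basal fluorescence ratio, scaled between DMSO and carbachol.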
TAAR1 antag: human TAAR1 antagonists, primary screen, Fluo-8 calcium fluorescence, CHO RD-HGA16 cells; Trace amine-associated receptor 1 (Homo sapiens), Q96RJ0; hit rate 1.5% among 360,000; inhibition, % at 3 µM; antagonist;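 active = inhibition above a per-plate cutoff, the mean inhibition of test compounds on that plate plus 3 SD, cut at about 49% in these data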;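 note: 0% = DMSO plus EC80 beta-PEA response and 100% = DMSO alone without agonist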
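Material: RD-HGA16 CHO cells with stable hTAAR1 and Gα16; Dosing: single nominal final test compound concentration of 3 µM; Schedule: seeding 17-24 h prior, 75-min 37 °C, 30-min RT dye loading; Detection: kinetic Fluo-8 calcium fluorescence measurement; Measure: % inhibition from peak post-agonist over basal fluorescence ratio; Benchmarks: vehicle and agonist controls.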
Numbers without * were called inactive; x = no result shown; + = active, no number.

SMILES | TAAR1 agonist | LANA-H2A inh | GPR7 antagonist | zfTRPN1 agonist | TRPML3 ag | TAAR1 antag
CCCC(=O)OCC[N+](C)(C)C | 5 | 20* | -3 | 0 | 1 | -12
COc1cc(C2c3cc4c(c(O)c3CC3COC(=O)C32)OCO4)cc(OC)c1OC (stereo not given) | 15 | x | x | x | x | 50*
O=c1c2ccccc2[se]n1-c1ccccc1 | 41* | -15 | -10 | 0 | 1 | 32
CN1CCN(c2ccc([N+](=O)[O-])c3no[n+]([O-])c23)CC1 | 26 | 38* | 10 | 18 | 6 | 7
O=C1NC(=S)N(c2ccc(Cl)cc2)C(=O)/C1=C/N1CCN(C(=O)c2ccco2)CC1 | 38* | 4 | 2 | 0 | 0 | 5
O=C(NCCN1CCC2(CC1)C(=O)NCN2c1cccc(F)c1)c1ccc2ccccc2c1 | 83* | x | x | x | x | 106*
COC1CC2C=C(C)C=CC=CC(=O)NC(c3ccccc3)CC=CCCC(O)CC(=O)C2=C1O (stereo not given) | 7 | x | x | x | x | 84*
Clc1ccc(C(c2ccc(Cl)cc2)n2cc[n+](CC(OCc3ccc(Cl)cc3Cl)c3ccc(Cl)cc3Cl)c2)cc1 (stereo not given) | 0 | -28 | x | x | x | -9
CC1CCOC(=O)C=CC=CC(=O)OC2CC3OC4C5OC5(C)C(O)CC4(COC(=O)C1O)C2(C)C31CO1 (stereo not given) | 1 | x | x | x | x | 6
CN(C)c1ccc(/C=C/[N+](=O)[O-])cc1 | 40* | -2 | 19* | 11 | 6 | 2
COc1ccc(NP(=O)(Oc2ccccc2OC)Oc2ccccc2OC)cc1 | 17 | 4 | -10 | 1 | 1 | 59*
COC12c3ccccc3-c3ccccc3C1C(C(=O)O)C2C(=O)O (stereo not given) | 0 | x | x | x | x | -7
Cc1sc(-n2c(C)cc(C=C3C(=O)NC(=O)NC3=O)c2C)c(C#N)c1C | 7 | 17* | 4 | -1 | 0 | 19
CC1CC(C)CN(CC(=O)c2ccc(OC(F)F)cc2)C1 (stereo not given) | 42* | -2 | 2 | 1 | 0 | -31
O=C1NCN(c2ccccc2)C12CCN(C(c1cccc3ccccc13)c1nnnn1C1CCCC1)CC2 (stereo not given) | 3 | x | x | x | x | -14
COc1ccc(OCC(=O)N2CCN(Cc3nc4cc([N+](=O)[O-])ccc4n3C)CC2)cc1 | 6 | -1 | -11 | 3 | 1 | -4
CC(=O)C1(c2ccccc2)CCNCC1 | 3 | 1 | 14* | -1 | 1 | -16
N#CC1c2ccccc2C=CN1C(=O)c1ccc(N(CCCl)CCCl)cc1 (stereo not given) | 3 | x | x | x | x | -24
COc1ccc2c(c1)C1(C(=O)O)CC=CCC1(C(=O)O)C2 (stereo not given) | 2 | x | x | x | x | 5
O=C(c1ccco1)N1Cc2ccccc2-n2nncc2C1 | 9 | x | x | x | x | -12
O=C1NC(=O)C(=Cc2ccc(-c3ccc(Cl)cc3)o2)C(=O)N1 | x | 2 | 18 | x | x | x
CC(C)S(=O)(=O)N1Cc2ccc(Br)cc2-n2nncc2C1 | 2 | x | x | x | x | -21
c1ccc(CCNCc2cccs2)cc1 | 39* | -4 | -11 | x | x | -2
O=C1NCN(c2ccccc2)C12CCN(C(c1cccc3ccccc13)c1nnnn1C1CCCCC1)CC2 (stereo not given) | 0 | x | x | x | x | -29
O=C(CN1CCN(C(=O)COc2cccc(F)c2)CC1)Nc1ccc(Cl)c(C(F)(F)F)c1 | 13 | -1 | x | x | x | -7
SMILES | TAAR1 agonist | LANA-H2A inh | GPR7 antagonist | zfTRPN1 agonist | TRPML3 ag | TAAR1 antag
Cc1cc(C(=O)OCC(=O)Nc2cccc(F)c2)c(C)n1C1CC1 | 2 | + | x | x | x | -18
CCOC(=O)c1ccc(NC(=O)c2c(O)[nH]c(=O)[nH]c2=O)cc1 | 14 | 0 | 48* | 308* | 247* | 8
O=c1c2ccccc2nc(-c2ccccc2)n1-c1ccccc1 | 9 | 3 | -14 | -1 | 0 | -4
C=C(C)C(Cc1c(OC)ccc(C(=O)/C=C/c2ccc(O)cc2)c1O)OO (stereo not given) | 7 | x | x | x | x | 54*
O=C1NC(=O)C(=Cc2ccc(Sc3ccccc3)o2)C(=O)N1 | 21 | -1 | -6 | 2 | 1 | 12
O=C1NCN(c2ccccc2)C12CCN(C(c1nnnn1Cc1ccccc1)C1CC1)CC2 (stereo not given) | 4 | x | x | x | x | 18
COC1CCCCC1NCCc1ccccc1 (stereo not given) | 38* | 7 | 7 | 2 | 0 | -22
CC12Nc3ccccc3C(=O)N1Cc1cnnn1-c1ccccc12 (stereo not given) | 3 | x | x | x | x | -8
Cc1cccn2c(=O)c3c(nc12)N1CCCCCC1C1(C3)C(=O)N(C)C(=O)N(C)C1=O (stereo not given) | -3 | -3 | -7 | -2 | -1 | -21
O=S(=O)(c1ccc(Cl)cc1)N1Cc2ccc(Br)cc2-n2nncc2C1 | 1 | x | x | x | x | -3
CC(C)CC12CN3CCN(CC(C3)C1O)C2 (stereo not given) | 4 | 0.7* | -4 | 1 | 1 | -8
O=C(O)CCl | 0 | x | x | x | x | 7
CC(=O)C1=C(C)OC2=C(C(=O)CCC2)[C@@]12C(=O)N(C)c1ccccc12 | 3 | x | x | x | x | -1
CN(C)N=O | 0 | 49* | x | x | x | 11
Cc1cccn2c(=O)c3c(nc12)N1CCc2ccccc2C1C1(C3)C(=O)NC(=O)N(C)C1=O (stereo not given) | 22 | -5 | -12 | 0 | 1 | 43
N#Cc1ccc2nc(-c3ccc(CN4CCC(n5c(=O)[nH]c6ccccc65)CC4)cc3)c(-c3ccccc3)nc2c1 | 2 | x | x | x | x | 61*
CCN(CC)C(=O)N[C@H]1C[C@@H]2c3cccc4[nH]cc(c34)C[C@H]2N(C)C1 | 2 | -1 | -6 | 1 | 0 | 5
O=C1NC(=S)NC(=O)C1C1CCCCC1 | 1 | 15* | -9 | 3 | 0 | -14
COc1ccc(CC2C(=O)N(c3ccccc3)C(=O)N(c3ccccc3)C2=O)c(OC)c1 | 14 | 13* | 8 | -1 | 0 | -8
C[N+](C)(C)CCc1ccc(O)cc1 | 1 | 11* | 1 | 0 | 0 | -7
C1=NCCCN2CCCCC12 (stereo not given) | 1 | x | x | x | x | 8
C1=C(CCNCc2ccccc2)CCCC1 | 14 | 4 | -9 | 1 | 0 | -9
O=C(NCCN1CCC2(CC1)C(=O)NCN2c1ccccc1)c1cccs1 | 17 | x | x | x | x | 6

Assay outcomes: PubChem, several laboratories
